Test results from ChEMBL document CHEMBL4330063, “New naphthopyran analogues of LY290181 as potential tumor vascular-disrupting agents” (Eur J Med Chem, 2019).
Values belong to the molecule of their own block, whether it stands above or below them. The source made the active and inactive calls. The rule behind the calls is not given here.

Tests used:
518A2 [1] = assay: Antiproliferative activity against human 518A2 cells after 72 hrs by MTT assay; assay type: functional, cell-based; conditions: for IC50: 518A2, 72 h
Method in brief: (§1)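 MTT read-out after 72 h of continuous exposure. Viability is expressed as percentage of viable cells relative to untreated controls. IC50 comes from dose-response curves. Values are means±SD of four independent experiments (two for some entries). DMSO was below 1%, with vehicle controls at equal DMSO. Precipitation was excluded spectrometrically and microscopically.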

HT-29 [2] = assay: Antiproliferative activity against human HT-29 cells after 72 hrs by MTT assay; assay type: functional, cell-based; conditions: HT-29, 72 h; method in brief: as §1
A2780 = assay: Antiproliferative activity against human A2780 cells after 72 hrs by SRB assay; assay type: functional, cell-based; conditions: A2780, 72 h
Method in brief: (§2)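 Ovarian A2780 and cisplatin-resistant A2780cis cells were exposed for 72 h and stained with SRB. IC50 comes from dose-response curves, as means±SD of three independent experiments. Final DMSO was below 1%, with matched vehicle controls.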

[3] = Antiproliferative activity against human A2780cis cells after 72 hrs by SRB assay; assay type: functional, cell-based; method in brief: as §2
DLD-1 = assay: Antiproliferative activity against human DLD1 cells after 72 hrs by MTT assay; assay type: functional, cell-based; conditions: DLD-1, 72 h; method in brief: as §1
EA.hy 926 = assay: Antiproliferative activity against human EAhy926 cells after 72 hrs by MTT assay; assay type: functional, cell-based; conditions: EA.hy 926, 72 h; method in brief: as §1
PANC-1 = assay: Antiproliferative activity against human PANC1 cells after 72 hrs by MTT assay; assay type: functional, cell-based; conditions: PANC-1, 72 h; method in brief: as §1
HCT-116 = assay: Antiproliferative activity against human HCT116 cells after 72 hrs by MTT assay; assay type: functional, cell-based; conditions: HCT-116, 72 h; method in brief: as §1
[4] = Antiproliferative activity against human KB-V1/Vbl cells after 72 hrs by MTT assay; assay type: functional, cell-based; method in brief: as §1
[5] = Antiproliferative activity against human MCF7/Topo cells after 72 hrs by MTT assay; assay type: functional, cell-based; method in brief: as §1
HT-29 [6] = assay: Cell cycle arrest in human HT-29 cells assessed as accumulation of cells at sub G1 phase at 100 nM after 24 hrs by propidium iodide staining-based flow cytometric analysis (reference value: 1.2 +/- 0.3%); assay type: functional
HT-29 [7] = assay: Cell cycle arrest in human HT-29 cells assessed as accumulation of cells at sub G1 phase at 250 nM after 24 hrs by propidium iodide staining-based flow cytometric analysis (reference value: 1.2 +/- 0.3%); assay type: functional
HT-29 [8] = assay: Cell cycle arrest in human HT-29 cells assessed as accumulation of cells at sub G1 phase at 350 nM after 24 hrs by propidium iodide staining-based flow cytometric analysis (reference value: 1.2 +/- 0.3%); assay type: functional
HT-29 [9] = assay: Cell cycle arrest in human HT-29 cells assessed as accumulation of cells at G1 phase at 100 nM after 24 hrs by propidium iodide staining-based flow cytometric analysis (reference value: 75.1 +/- 1.1%); assay type: functional
HT-29 [10] = assay: Cell cycle arrest in human HT-29 cells assessed as accumulation of cells at G1 phase at 250 nM after 24 hrs by propidium iodide staining-based flow cytometric analysis (reference value: 75.1 +/- 1.1%); assay type: functional
HT-29 [11] = assay: Cell cycle arrest in human HT-29 cells assessed as accumulation of cells at G1 phase at 350 nM after 24 hrs by propidium iodide staining-based flow cytometric analysis (reference value: 75.1 +/- 1.1%); assay type: functional
HT-29 [12] = assay: Cell cycle arrest in human HT-29 cells assessed as accumulation of cells at S phase at 100 nM after 24 hrs by propidium iodide staining-based flow cytometric analysis (reference value: 12.3 +/- 0.4%); assay type: functional
HT-29 [13] = assay: Cell cycle arrest in human HT-29 cells assessed as accumulation of cells at S phase at 250 nM after 24 hrs by propidium iodide staining-based flow cytometric analysis (reference value: 12.3 +/- 0.4%); assay type: functional
HT-29 [14] = assay: Cell cycle arrest in human HT-29 cells assessed as accumulation of cells at S phase at 350 nM after 24 hrs by propidium iodide staining-based flow cytometric analysis (reference value: 12.3 +/- 0.4%); assay type: functional
HT-29 [15] = assay: Cell cycle arrest in human HT-29 cells assessed as accumulation of cells at G2/M phase at 100 nM after 24 hrs by propidium iodide staining-based flow cytometric analysis (reference value: 11.4 +/- 1.4%); assay type: functional
HT-29 [16] = assay: Cell cycle arrest in human HT-29 cells assessed as accumulation of cells at G2/M phase at 250 nM after 24 hrs by propidium iodide staining-based flow cytometric analysis (reference value: 11.4 +/- 1.4%); assay type: functional
HT-29 [17] = assay: Cell cycle arrest in human HT-29 cells assessed as accumulation of cells at G2/M phase at 350 nM after 24 hrs by propidium iodide staining-based flow cytometric analysis (reference value: 11.4 +/- 1.4%); assay type: functional
Chorioallantoic membrane [18] = assay: Antiangiogenic activity in Leghorn chicken embryo chorioallantoic membrane assessed as disruption of smaller blood vessels at 5 nmol after 6 hrs by light microscopic analysis; assay type: functional, tissue-based; conditions: Gallus gallus
Method in brief: (§3)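 Fertilized chicken eggs, CAM assay. Compound was applied topically into a small silicon foil ring placed on the CAM. The membrane and its extraembryonal blood vessels were monitored over 24 h, with observations at 6 h and 24 h post application.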

Chorioallantoic membrane [19] = assay: Antiangiogenic activity in Leghorn chicken embryo chorioallantoic membrane assessed as induction of hemorrhages at 5 nmol after 6 hrs by light microscopic analysis; assay type: functional, tissue-based; conditions: Gallus gallus; method in brief: as §3
Chorioallantoic membrane [20] = assay: Antiangiogenic activity in Leghorn chicken embryo chorioallantoic membrane assessed as induction of hemorrhages at 5 nmol after 24 hrs by light microscopic analysis; assay type: functional, tissue-based; conditions: Gallus gallus; method in brief: as §3
Chorioallantoic membrane [21] = assay: Antiangiogenic activity in Leghorn chicken embryo chorioallantoic membrane assessed as reduction in diameter of main blood vessel at 5 nmol after 24 hrs by light microscopic analysis; assay type: functional, tissue-based; conditions: Gallus gallus; method in brief: as §3
Chorioallantoic membrane [22] = assay: Antiangiogenic activity in Leghorn chicken embryo chorioallantoic membrane assessed as reduction in blood vessel area at 5 nmol after 6 hrs by light microscopic analysis relative to control; assay type: functional, tissue-based; parameters: scale not given: the % may be the effect or the level left; conditions: Gallus gallus
Method in brief: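 The CAM assay was run with topical application into a silicon foil ring atop the CAM of fertilized chicken eggs. Area covered by blood vessels was quantified by fractal analysis relative to control.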

Chorioallantoic membrane [23] = assay: Antiangiogenic activity in Leghorn chicken embryo chorioallantoic membrane assessed as effect on blood vessel length at 5 nmol after 6 hrs by light microscopic analysis; assay type: functional, tissue-based; conditions: Gallus gallus; method in brief: as §3
518A2 [24] = assay: Induction of apoptosis in human 518A2 cells assessed as accumulation at subG1 phase; assay type: functional, cell-based
518A2 [25] = assay: Induction of cell cycle arrest in human 518A2 cells; assay type: functional, cell-based
HT-29 [26] = assay: Cell cycle arrest in human HT-29 cells assessed as accumulation of cells at G2/M phase after 24 hrs by propidium iodide staining-based flow cytometric analysis; assay type: functional
Chorioallantoic membrane [27] = assay: Antiangiogenic activity in Leghorn chicken embryo chorioallantoic membrane assessed as disruption of smaller blood vessels at 5 nmol after 24 hrs by light microscopic analysis; assay type: functional, tissue-based; conditions: Gallus gallus; method in brief: as §3

- IC50 (HT-29 [2]): 5.82 µM
- IC50 (A2780): 2.15 µM
Structure (SMILES): COc1cc(C2C(C#N)=C(N)Oc3c2ccc2ccccc32)ccc1OCc1ccccc1 (stereo unspecified)
- Activity (518A2 [1]): Dose-dependent effect
- IC50 (518A2 [1]): 1.66 µM
- IC50 [3]: 2.34 µM

- IC50 (HT-29 [2]): 9.97 µM
- IC50 (A2780): 5.16 µM
Structure (SMILES): N#CC1=C(N)Oc2c(ccc3ccccc23)C1c1ccc(S(F)(F)(F)(F)F)cc1 (stereo unspecified)
- Activity (518A2 [1]): Dose-dependent effect
- IC50 (518A2 [1]): 7.13 µM
- IC50 [3]: 5.58 µM

- IC50 (HT-29 [2]): 0.57 µM
- IC50 (A2780): 0.188 µM
Structure (SMILES): N#CC1=C(N)Oc2c(ccc3ccccc23)C1c1cccc(S(F)(F)(F)(F)F)c1 (stereo unspecified)
- Activity (518A2 [1]): Dose-dependent effect
- IC50 (518A2 [1]): 0.505 µM
- IC50 [3]: 0.265 µM

- IC50 (HT-29 [2]): 1.1 µM
- IC50 (A2780): 0.363 µM
Structure (SMILES): CSc1ccc(C2C(C#N)=C(N)Oc3c2ccc2ccccc32)cc1 (stereo unspecified)
- Activity (518A2 [1]): Dose-dependent effect
- IC50 (518A2 [1]): 1.98 µM
- IC50 [3]: 0.43 µM

Second part, the molecule before the results:

Structure (SMILES): N#CC1=C(N)Oc2c(cc(Cl)c3ccccc23)C1c1cc(F)cc(F)c1 (stereo unspecified)
- Activity (518A2 [1]): Dose-dependent effect
- IC50 (518A2 [1]): 0.0241 µM
- IC50 (HT-29 [2]): 0.102 µM
- IC50 (A2780): 0.104 µM
- IC50 [3]: 0.155 µM
- IC50 (DLD-1): 0.0984 µM
- IC50 (EA.hy 926): 0.0678 µM
- IC50 (PANC-1): 0.0927 µM
- IC50 (HCT-116): 0.091 µM
- IC50 [4]: 0.092 µM
- IC50 [5]: 0.0798 µM
- Activity (HT-29 [6]): 3.3%
- Activity (HT-29 [7]): 4.5%
- Activity (HT-29 [8]): 3.5%
- Activity (HT-29 [9]): 52%
- Activity (HT-29 [10]): 3%
- Activity (HT-29 [11]): 1.6%
- Activity (HT-29 [12]): 19.6%
- Activity (HT-29 [13]): 2.3%
- Activity (HT-29 [14]): 2.2%
- Activity (HT-29 [15]): 25%
- Activity (HT-29 [16]): 90.3%
- Activity (HT-29 [17]): 90.3%
- Activity (Chorioallantoic membrane [18]): Active
- Activity (Chorioallantoic membrane [19]): Active
- Activity (Chorioallantoic membrane [20]): inactive
- Activity (Chorioallantoic membrane [21]): Active
- Activity (Chorioallantoic membrane [22]): inactive
- Activity (Chorioallantoic membrane [23]): inactive
- Activity (518A2 [24]): Active
- Activity (518A2 [25]): inactive
- Activity (HT-29 [26]): Dose-dependent effect
- Activity (Chorioallantoic membrane [27]): inactive

Structure (SMILES): N#CC1=C(N)Oc2c(cc(Cl)c3ccccc23)C1c1ccc(C#N)cc1 (stereo unspecified)
- Activity (518A2 [1]): Dose-dependent effect
- IC50 (518A2 [1]): 0.753 µM
- IC50 (HT-29 [2]): 1.59 µM
- IC50 (A2780): 1.44 µM
- IC50 [3]: 1.41 µM

Structure (SMILES): N#CC1=C(N)Oc2c(cc(Cl)c3ccccc23)C1c1cccc([N+](=O)[O-])c1 (stereo unspecified)
- Activity (518A2 [1]): Dose-dependent effect
- IC50 (518A2 [1]): 0.225 µM
- IC50 (HT-29 [2]): 0.209 µM
- IC50 (A2780): 0.0611 µM
- IC50 [3]: 0.046 µM
- IC50 (DLD-1): 0.0223 µM
- IC50 (EA.hy 926): 0.0908 µM
- IC50 (PANC-1): 0.0659 µM
- IC50 (HCT-116): 0.112 µM
- IC50 [4]: 0.0733 µM
- IC50 [5]: 0.0885 µM
- Activity (HT-29 [6]): 2%
- Activity (HT-29 [7]): 17.6%
- Activity (HT-29 [8]): 6.6%
- Activity (HT-29 [9]): 55.8%
- Activity (HT-29 [10]): 53.5%
- Activity (HT-29 [11]): 14.8%
- Activity (HT-29 [12]): 23.6%
- Activity (HT-29 [13]): 11.3%
- Activity (HT-29 [14]): 5.2%
- Activity (HT-29 [15]): 18.6%
- Activity (HT-29 [16]): 17.7%
- Activity (HT-29 [17]): 73.5%
- Activity (Chorioallantoic membrane [18]): Active
- Activity (Chorioallantoic membrane [19]): Active
- Activity (Chorioallantoic membrane [20]): inactive
- Activity (Chorioallantoic membrane [21]): Active
- Activity (Chorioallantoic membrane [22]): 74%
- Activity (Chorioallantoic membrane [23]): inactive
- Activity (518A2 [24]): Active
- Activity (518A2 [25]): inactive
- Activity (HT-29 [26]): Dose-dependent effect
- Activity (Chorioallantoic membrane [27]): inactive
